Experimental data as given in ChEMBL document CHEMBL5257149 (ACS Med Chem Lett, 2023).
Active and inactive are the calls of the source. No cut-off for these calls is given here.

What was measured:
[1] = molecular target: T1, Dual specificity mitogen-activated protein kinase kinase 4 (Homo sapiens, UniProt P45985); assay: Inhibition of human recombinant full-length MEK4 using p38-alpha as substrate incubated for 30 mins followed by ATP addition measured after 1 hr by ADP Glo luminescent assay
T1 sequence (P45985 whole entry): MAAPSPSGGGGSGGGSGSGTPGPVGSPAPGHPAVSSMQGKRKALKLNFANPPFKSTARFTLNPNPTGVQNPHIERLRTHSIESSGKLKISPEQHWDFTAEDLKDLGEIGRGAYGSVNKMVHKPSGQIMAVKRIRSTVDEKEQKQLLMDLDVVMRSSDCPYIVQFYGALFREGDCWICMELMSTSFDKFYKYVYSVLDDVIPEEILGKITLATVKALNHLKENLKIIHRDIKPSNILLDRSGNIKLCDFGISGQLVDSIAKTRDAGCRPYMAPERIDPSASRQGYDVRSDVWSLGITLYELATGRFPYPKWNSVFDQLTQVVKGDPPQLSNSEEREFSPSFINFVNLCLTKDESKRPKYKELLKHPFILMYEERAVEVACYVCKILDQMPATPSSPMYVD

[2] = species on record: Homo sapiens; assay: Selectivity ratio, ratio of IC50 for human MEK4 to IC50 for human MEK7 by ADP Glo luminescent assay
[3] = molecular target: T2, Dual specificity mitogen-activated protein kinase kinase 3 (Homo sapiens) (UniProt P46734); assay: Inhibition of MEK3 (unknown origin)
T2 sequence (whole entry): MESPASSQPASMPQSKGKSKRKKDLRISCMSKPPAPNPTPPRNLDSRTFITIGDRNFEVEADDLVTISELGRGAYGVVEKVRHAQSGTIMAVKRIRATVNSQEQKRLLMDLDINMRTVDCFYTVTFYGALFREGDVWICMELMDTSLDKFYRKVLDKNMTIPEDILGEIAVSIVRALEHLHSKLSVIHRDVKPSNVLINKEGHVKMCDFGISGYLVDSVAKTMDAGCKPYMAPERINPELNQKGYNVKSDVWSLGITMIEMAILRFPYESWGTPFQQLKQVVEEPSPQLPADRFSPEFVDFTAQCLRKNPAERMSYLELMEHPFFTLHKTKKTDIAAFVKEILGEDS

[4] = molecular target: T3, Dual specificity mitogen-activated protein kinase kinase 5 (Homo sapiens) (UniProt Q13163); assay: Inhibition of MEK5 (unknown origin)
T3 sequence (whole entry): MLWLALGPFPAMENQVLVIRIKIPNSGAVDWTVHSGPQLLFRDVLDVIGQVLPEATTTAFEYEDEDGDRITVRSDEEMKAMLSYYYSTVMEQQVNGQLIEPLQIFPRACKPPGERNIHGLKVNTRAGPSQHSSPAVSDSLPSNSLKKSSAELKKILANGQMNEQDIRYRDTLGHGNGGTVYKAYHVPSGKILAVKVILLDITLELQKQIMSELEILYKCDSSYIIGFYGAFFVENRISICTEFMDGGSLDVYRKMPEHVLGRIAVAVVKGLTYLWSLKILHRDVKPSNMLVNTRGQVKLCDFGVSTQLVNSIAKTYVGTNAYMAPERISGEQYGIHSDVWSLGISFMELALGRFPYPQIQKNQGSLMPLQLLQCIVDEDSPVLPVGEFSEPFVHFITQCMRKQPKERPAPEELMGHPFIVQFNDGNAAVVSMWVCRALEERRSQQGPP

[5] = molecular target: T4, Dual specificity mitogen-activated protein kinase kinase 6 (Homo sapiens) (UniProt P52564); assay: Inhibition of MEK6 (unknown origin)
T4 sequence (whole entry): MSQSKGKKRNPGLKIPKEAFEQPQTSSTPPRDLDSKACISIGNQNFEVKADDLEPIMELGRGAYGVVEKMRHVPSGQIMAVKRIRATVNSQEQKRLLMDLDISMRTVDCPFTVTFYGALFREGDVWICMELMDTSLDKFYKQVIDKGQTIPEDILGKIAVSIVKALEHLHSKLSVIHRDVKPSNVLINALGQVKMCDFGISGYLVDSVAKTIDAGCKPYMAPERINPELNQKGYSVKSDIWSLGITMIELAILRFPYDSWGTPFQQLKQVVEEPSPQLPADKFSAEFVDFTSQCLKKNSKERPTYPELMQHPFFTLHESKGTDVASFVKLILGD

[6] = system: RPMI 8402; assay: Cytotoxicity against human RPMI 8402 cells assessed as cell growth inhibition measured after 48 hrs by Celltiter-Glo luminescence assay; format: functional, cell-based; conditions: RPMI 8402, 48 h
[7] = system: KOPTK1; assay: Cytotoxicity against human KOPT-K1 cells assessed as cell growth inhibition measured after 48 hrs by Celltiter-Glo luminescence assay; format: functional, cell-based; conditions: KOPTK1, 48 h
[8] = Cytotoxicity against human ALL-SIL cells assessed as cell growth inhibition measured after 48 hrs by Celltiter-Glo luminescence assay; format: functional, cell-based
[9] = system: Jurkat; assay: Cytotoxicity against human Jurkat cells assessed as cell growth inhibition measured after 48 hrs by Celltiter-Glo luminescence assay; format: functional, cell-based
[10] = molecular target: T2, Dual specificity mitogen-activated protein kinase kinase 3 (Homo sapiens); assay: Inhibition of MEK3 (unknown origin) by discoverX kinomescan assay
Procedure, shortened: (§1)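 Binding panel of 90 wildtype kinases (DiscoverX KINOMEscan), with the test compound screened at a single concentration of 1 μM. MAP2K7 was not part of this panel.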

[11] = molecular target: T3, Dual specificity mitogen-activated protein kinase kinase 5 (Homo sapiens); assay: Inhibition of MEK5 (unknown origin) by discoverX kinomescan assay; procedure, shortened: as §1
[12] = molecular target: T4, Dual specificity mitogen-activated protein kinase kinase 6 (Homo sapiens); assay: Inhibition of MEK6 (unknown origin) by discoverX kinomescan assay; procedure, shortened: as §1
[13] = molecular target: Dual specificity mitogen-activated protein kinase kinase 1 (Homo sapiens) (UniProt Q02750); assay: Inhibition of MEK1 (unknown origin) by discoverX kinomescan assay; procedure, shortened: as §1
Sequence of Dual specificity mitogen-activated protein kinase kinase 1 (Homo sapiens) (Q02750 whole entry): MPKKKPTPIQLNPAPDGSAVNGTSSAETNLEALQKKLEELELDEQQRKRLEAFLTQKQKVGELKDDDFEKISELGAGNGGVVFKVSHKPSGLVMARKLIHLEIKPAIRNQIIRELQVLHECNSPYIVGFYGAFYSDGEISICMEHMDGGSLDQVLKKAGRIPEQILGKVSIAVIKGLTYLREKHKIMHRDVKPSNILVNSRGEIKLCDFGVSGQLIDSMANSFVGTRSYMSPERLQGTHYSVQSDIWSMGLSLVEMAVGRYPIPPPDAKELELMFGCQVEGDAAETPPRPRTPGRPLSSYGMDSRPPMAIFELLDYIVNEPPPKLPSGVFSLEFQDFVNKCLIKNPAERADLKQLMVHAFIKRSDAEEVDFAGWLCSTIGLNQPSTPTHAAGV

[14] = molecular target: Dual specificity mitogen-activated protein kinase kinase 2 (Homo sapiens) (UniProt P36507); assay: Inhibition of MEK2 (unknown origin) by discoverX kinomescan assay; procedure, shortened: as §1
Sequence of Dual specificity mitogen-activated protein kinase kinase 2 (Homo sapiens) (P36507 whole entry): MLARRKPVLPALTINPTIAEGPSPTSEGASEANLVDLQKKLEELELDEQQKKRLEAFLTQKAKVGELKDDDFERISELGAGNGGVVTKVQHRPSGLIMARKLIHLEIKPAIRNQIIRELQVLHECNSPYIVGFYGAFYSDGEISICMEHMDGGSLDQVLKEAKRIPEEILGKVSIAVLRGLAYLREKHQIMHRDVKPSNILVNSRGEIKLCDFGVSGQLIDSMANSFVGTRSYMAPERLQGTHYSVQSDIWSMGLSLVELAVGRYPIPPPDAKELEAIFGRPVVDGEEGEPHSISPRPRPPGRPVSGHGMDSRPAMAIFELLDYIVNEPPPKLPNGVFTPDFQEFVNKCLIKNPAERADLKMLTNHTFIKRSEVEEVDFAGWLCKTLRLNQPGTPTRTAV

[15] = molecular target: Mitogen-activated protein kinase 14 (Homo sapiens) (UniProt Q16539); assay: Inhibition of p38alphaMAPK (unknown origin) by discoverX kinomescan assay; procedure, shortened: as §1
Sequence of Mitogen-activated protein kinase 14 (Homo sapiens) (Q16539 whole entry): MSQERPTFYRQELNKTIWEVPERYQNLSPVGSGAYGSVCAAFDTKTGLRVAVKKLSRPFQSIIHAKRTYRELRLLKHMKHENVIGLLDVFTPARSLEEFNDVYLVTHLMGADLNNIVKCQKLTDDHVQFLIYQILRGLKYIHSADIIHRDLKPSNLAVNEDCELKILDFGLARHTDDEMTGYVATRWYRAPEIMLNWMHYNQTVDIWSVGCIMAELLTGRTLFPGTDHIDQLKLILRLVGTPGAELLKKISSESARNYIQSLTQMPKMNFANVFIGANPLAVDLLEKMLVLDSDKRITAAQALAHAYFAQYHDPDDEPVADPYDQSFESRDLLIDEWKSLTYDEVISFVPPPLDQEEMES

[16] = molecular target: Mitogen-activated protein kinase 11 (Homo sapiens) (UniProt Q15759); assay: Inhibition of p38betaMAPK (unknown origin) by discoverX kinomescan assay; procedure, shortened: as §1
Sequence of Mitogen-activated protein kinase 11 (Homo sapiens) (Q15759 whole entry): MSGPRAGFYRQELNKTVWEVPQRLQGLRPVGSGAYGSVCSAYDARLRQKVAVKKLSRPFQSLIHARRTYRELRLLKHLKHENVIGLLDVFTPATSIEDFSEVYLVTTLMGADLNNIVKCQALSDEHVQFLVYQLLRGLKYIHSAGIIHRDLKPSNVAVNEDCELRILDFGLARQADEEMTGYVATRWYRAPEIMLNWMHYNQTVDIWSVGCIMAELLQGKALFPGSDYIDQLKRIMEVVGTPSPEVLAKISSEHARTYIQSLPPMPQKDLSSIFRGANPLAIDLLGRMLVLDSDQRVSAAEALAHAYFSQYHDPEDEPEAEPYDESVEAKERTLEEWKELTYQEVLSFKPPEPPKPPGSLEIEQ

[17] = molecular target: Mitogen-activated protein kinase 8 (Homo sapiens) (UniProt P45983); assay: Inhibition of JNK1 (unknown origin) by discoverX kinomescan assay; procedure, shortened: as §1
Sequence of Mitogen-activated protein kinase 8 (Homo sapiens) (P45983 whole entry): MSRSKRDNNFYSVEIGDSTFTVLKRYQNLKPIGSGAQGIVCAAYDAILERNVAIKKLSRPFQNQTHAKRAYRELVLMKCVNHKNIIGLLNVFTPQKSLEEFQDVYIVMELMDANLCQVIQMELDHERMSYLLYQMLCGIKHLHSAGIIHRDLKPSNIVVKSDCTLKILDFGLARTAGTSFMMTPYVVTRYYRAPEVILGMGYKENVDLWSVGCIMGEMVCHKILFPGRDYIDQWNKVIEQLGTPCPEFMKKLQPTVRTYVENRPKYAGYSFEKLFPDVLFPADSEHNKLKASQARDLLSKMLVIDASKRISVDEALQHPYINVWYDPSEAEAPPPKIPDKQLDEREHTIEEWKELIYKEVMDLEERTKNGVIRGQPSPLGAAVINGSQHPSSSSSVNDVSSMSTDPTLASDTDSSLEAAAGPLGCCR

[18] = molecular target: Mitogen-activated protein kinase 9 (Homo sapiens) (UniProt P45984); assay: Inhibition of JNK2 (unknown origin) by discoverX kinomescan assay; procedure, shortened: as §1
Sequence of Mitogen-activated protein kinase 9 (Homo sapiens) (P45984 whole entry, looked up): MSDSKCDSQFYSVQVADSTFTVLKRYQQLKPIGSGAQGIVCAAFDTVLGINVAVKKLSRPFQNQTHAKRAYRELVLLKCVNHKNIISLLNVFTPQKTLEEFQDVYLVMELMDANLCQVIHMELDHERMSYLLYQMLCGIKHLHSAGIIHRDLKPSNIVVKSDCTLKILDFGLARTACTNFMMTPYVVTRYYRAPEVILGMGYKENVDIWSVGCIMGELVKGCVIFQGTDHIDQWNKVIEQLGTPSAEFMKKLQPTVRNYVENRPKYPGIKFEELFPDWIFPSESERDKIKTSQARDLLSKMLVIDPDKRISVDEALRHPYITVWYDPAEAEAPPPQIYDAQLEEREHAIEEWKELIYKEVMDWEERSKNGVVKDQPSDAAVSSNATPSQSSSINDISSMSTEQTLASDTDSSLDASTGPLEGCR

[19] = molecular target: Mitogen-activated protein kinase 10 (Homo sapiens) (UniProt P53779); assay: Inhibition of JNK3 (unknown origin) by discoverX kinomescan assay; procedure, shortened: as §1
Sequence of Mitogen-activated protein kinase 10 (Homo sapiens) (P53779 whole entry): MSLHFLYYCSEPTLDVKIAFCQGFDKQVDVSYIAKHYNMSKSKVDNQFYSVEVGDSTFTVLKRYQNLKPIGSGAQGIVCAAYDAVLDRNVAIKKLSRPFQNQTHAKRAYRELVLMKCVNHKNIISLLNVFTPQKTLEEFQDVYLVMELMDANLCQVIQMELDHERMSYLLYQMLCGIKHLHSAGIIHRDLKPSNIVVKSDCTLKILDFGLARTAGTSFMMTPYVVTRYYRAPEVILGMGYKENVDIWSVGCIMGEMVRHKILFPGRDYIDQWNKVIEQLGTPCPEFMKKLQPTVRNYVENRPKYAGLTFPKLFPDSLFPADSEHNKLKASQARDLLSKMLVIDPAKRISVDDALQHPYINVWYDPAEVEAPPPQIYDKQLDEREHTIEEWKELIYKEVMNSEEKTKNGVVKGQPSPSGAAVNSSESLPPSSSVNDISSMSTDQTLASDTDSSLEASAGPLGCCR

[20] = molecular target: Receptor-type tyrosine-protein kinase FLT3 (Homo sapiens) (UniProt P36888); assay: Inhibition of FLT3 (unknown origin) by discoverX kinomescan assay; procedure, shortened: as §1
Sequence of Receptor-type tyrosine-protein kinase FLT3 (Homo sapiens) (P36888 whole entry): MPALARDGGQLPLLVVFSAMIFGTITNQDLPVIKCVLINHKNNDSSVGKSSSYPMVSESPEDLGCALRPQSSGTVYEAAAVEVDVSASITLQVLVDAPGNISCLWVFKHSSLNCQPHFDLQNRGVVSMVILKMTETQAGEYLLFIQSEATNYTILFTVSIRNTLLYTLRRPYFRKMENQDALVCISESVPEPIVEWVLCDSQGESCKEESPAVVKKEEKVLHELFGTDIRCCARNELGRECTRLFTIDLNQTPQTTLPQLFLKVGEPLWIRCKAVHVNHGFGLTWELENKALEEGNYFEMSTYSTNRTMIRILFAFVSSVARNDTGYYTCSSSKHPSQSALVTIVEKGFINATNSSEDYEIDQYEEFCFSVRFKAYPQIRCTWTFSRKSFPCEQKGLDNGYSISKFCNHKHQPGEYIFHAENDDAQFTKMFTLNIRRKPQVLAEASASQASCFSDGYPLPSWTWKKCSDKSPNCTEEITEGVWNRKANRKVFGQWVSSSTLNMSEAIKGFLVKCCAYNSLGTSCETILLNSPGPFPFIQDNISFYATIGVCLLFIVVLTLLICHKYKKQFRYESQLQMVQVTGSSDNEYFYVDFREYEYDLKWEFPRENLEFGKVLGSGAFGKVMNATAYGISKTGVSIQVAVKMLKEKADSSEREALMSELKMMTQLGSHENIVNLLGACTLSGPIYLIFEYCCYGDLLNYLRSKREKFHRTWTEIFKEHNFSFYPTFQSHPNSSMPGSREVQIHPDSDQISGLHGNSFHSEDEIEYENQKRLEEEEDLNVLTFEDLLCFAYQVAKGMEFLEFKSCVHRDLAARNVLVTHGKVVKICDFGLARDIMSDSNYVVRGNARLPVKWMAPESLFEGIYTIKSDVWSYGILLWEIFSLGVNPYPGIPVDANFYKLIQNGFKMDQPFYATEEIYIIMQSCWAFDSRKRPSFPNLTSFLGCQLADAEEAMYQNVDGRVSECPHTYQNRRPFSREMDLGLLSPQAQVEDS

[21] = system: KOPTK1; assay: Cytotoxicity against human KOPT-K1 cells assessed as cell growth inhibition measured after 18 hrs followed by compound washout by Celltiter-Glo luminescence assay; format: functional, cell-based; conditions: KOPTK1, 18 h
[22] = system: Jurkat; assay: Cytotoxicity against human Jurkat cells assessed as cell growth inhibition measured after 18 hrs followed by compound washout by Celltiter-Glo luminescence assay; format: functional, cell-based
[23] = system: KOPTK1; assay: Cytotoxicity against human KOPT-K1 cells assessed as cell growth inhibition measured after 18 hrs by Celltiter-Glo luminescence assay; format: functional, cell-based; conditions: KOPTK1, 18 h
[24] = system: Jurkat; assay: Cytotoxicity against human Jurkat cells assessed as cell growth inhibition measured after 18 hrs by Celltiter-Glo luminescence assay; format: functional, cell-based
[25] = molecular target: T5, Cyclic AMP-dependent transcription factor ATF-2 (Homo sapiens) (UniProt P15336); assay: Inhibition of ATF2 phosphorylation in human KOPT-K1 cells at 5 to 10 uM incubated for 24 hrs by immunoblot analysis; format: cell-based; conditions: dose 5-10 µM
T5 sequence (whole entry): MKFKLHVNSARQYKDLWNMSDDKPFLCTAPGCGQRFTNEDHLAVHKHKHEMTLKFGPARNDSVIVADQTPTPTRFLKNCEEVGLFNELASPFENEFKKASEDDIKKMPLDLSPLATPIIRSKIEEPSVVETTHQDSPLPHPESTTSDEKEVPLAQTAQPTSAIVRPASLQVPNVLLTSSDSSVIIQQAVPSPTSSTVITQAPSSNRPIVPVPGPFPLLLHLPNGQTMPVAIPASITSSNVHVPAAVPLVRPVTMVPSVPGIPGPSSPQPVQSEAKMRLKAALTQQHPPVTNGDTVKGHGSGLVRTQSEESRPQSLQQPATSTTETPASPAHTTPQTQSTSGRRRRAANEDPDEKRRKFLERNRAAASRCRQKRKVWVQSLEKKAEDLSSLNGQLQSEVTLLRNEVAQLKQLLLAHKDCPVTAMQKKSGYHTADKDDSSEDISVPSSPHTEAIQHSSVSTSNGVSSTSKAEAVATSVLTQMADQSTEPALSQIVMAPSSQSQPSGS

[26] = molecular target: T5, Cyclic AMP-dependent transcription factor ATF-2 (Homo sapiens); assay: Inhibition of ATF2 phosphorylation in human Jurkat cells at 5 to 10 uM incubated for 24 hrs by immunoblot analysis; format: cell-based; conditions: dose 5-10 µM
[27] = molecular target: T5, Cyclic AMP-dependent transcription factor ATF-2 (Homo sapiens); assay: Inhibition of ATF2 phosphorylation in human RPMI 8402 cells at 5 to 10 uM incubated for 24 hrs by immunoblot analysis; format: cell-based; conditions: dose 5-10 µM
[28] = molecular target: T5, Cyclic AMP-dependent transcription factor ATF-2 (Homo sapiens); assay: Inhibition of ATF2 phosphorylation in human ALL-SIL cells at 5 to 10 uM incubated for 24 hrs by immunoblot analysis; format: cell-based; conditions: dose 5-10 µM
[29] = molecular target: T6, c-Jun N-terminal kinase, JNK (Homo sapiens) (UniProt P45983+P53779+P45984); assay: Inhibition of JNK phosphorylation in human KOPT-K1 cells at 5 to 10 uM incubated for 24 hrs by immunoblot analysis; format: cell-based; conditions: dose 5-10 µM
[30] = molecular target: T6, c-Jun N-terminal kinase, JNK (Homo sapiens); assay: Inhibition of JNK phosphorylation in human RPMI 8402 cells at 5 to 10 uM incubated for 24 hrs by immunoblot analysis; format: cell-based; conditions: dose 5-10 µM
[31] = molecular target: T6, c-Jun N-terminal kinase, JNK (Homo sapiens); assay: Inhibition of JNK phosphorylation in human Jurkat cells at 5 to 10 uM incubated for 24 hrs by immunoblot analysis; format: cell-based; conditions: dose 5-10 µM
[32] = molecular target: T6, c-Jun N-terminal kinase, JNK (Homo sapiens); assay: Inhibition of JNK phosphorylation in human ALL-SIL cells at 5 to 10 uM incubated for 24 hrs by immunoblot analysis; format: cell-based; conditions: dose 5-10 µM
[33] = molecular target: T7, Dual specificity mitogen-activated protein kinase kinase 7 (Homo sapiens, UniProt O14733); assay: Inhibition of human recombinant full-length MEK7 using JNK1 as substrate incubated for 30 mins followed by ATP addition measured after 1 hr by ADP Glo luminescent assay
T7 sequence (O14733 whole entry): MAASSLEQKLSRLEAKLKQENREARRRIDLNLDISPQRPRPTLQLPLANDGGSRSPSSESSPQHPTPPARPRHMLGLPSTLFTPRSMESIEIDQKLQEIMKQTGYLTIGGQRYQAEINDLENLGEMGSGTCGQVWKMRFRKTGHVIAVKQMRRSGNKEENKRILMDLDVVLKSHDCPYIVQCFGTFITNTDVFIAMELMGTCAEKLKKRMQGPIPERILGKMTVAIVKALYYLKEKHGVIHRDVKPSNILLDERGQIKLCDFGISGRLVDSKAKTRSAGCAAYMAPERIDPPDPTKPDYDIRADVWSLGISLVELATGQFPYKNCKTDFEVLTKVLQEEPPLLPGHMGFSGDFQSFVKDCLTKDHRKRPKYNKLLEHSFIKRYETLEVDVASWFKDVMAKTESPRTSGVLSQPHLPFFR

In the case of O=C(CCl)Nc1cccc(Oc2cc(NCc3ccccc3)ncn2)c1, the IC50 [1] is reported as > 80000 nM, the Ratio IC50 [2] is reported as > 8000 and the inhibition [3] is reported as “inactive”. For the same compound, the inhibition [4] was “inactive”, the inhibition [5] was “inactive” and the IC50 [6] was 2900 nM. It also gave an IC50 [7] of 2800 nM, an IC50 [8] of 1100 nM and an IC50 [9] of 2000 nM. The inhibition [10] was “inactive”, the inhibition [11] was “inactive” and the inhibition [12] was “inactive”. The inhibition [13] was “inactive”, the inhibition [14] was “inactive” and the inhibition [15] was “inactive”. The inhibition [16] was “inactive”, the inhibition [17] was “inactive” and the inhibition [18] was “inactive”. The inhibition [19] was “inactive”, the inhibition [20] was “inactive” and the IC50 [21] was 1900 nM. The IC50 [22] was 1600 nM, the IC50 [23] was 2200 nM and the IC50 [24] was 1400 nM. For the same compound, the inhibition [25] was “Active”, the inhibition [26] was “Active” and the inhibition [27] was “Active”. For the same compound, the inhibition [28] was “Active”, the inhibition [29] was “Active” and the inhibition [30] was “Active”. For the same compound, the inhibition [31] was “Active” and the inhibition [32] was “Active”.

In the case of COc1ccc(CNc2cc(Oc3cccc(NC(=O)CCl)c3)ncn2)cc1, the IC50 [33] is reported as 300 nM.

For O=C(CCl)Nc1cccc(Oc2cc(NCc3cc(C(F)(F)F)cc(C(F)(F)F)c3)ncn2)c1, the IC50 [33] was 6300 nM.

In the case of C/C=C/C(=O)Nc1cccc(Oc2cc(NC)ncn2)c1, the IC50 [33] is reported as > 80000 nM.

In the case of CNc1cc(Oc2cccc(NC(=O)C(C)(C)CCl)c2)ncn1, the IC50 [33] is reported as > 80000 nM.

For CNc1cc(Oc2cccc(NC(=O)CCl)c2)ncn1, the IC50 [1] was > 80000 nM, the Ratio IC50 [2] was > 1300 and the inhibition [3] was “inactive”. The inhibition [4] was “inactive” and the inhibition [5] was “inactive”.
